Measurements from ChEMBL document CHEMBL1147832, “Flexible synthesis and biological evaluation of novel 5-deoxyadenophorine analogues” (Bioorg Med Chem Lett, 2006).

How the values were obtained:
[1] = Inhibition of yeast alpha glucosidase; parameters: species or system Saccharomyces cerevisiae
[2] = biological target: Alpha-galactosidase (Coffea arabica) (UniProt Q5DUH8); test: Inhibition of green coffee alpha galactosidase at 1 mM
How it was run: (§1)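 Commercial enzymes: yeast α-glucosidase, almond β-glucosidase, green coffee bean α-galactosidase, Aspergillus β-galactosidase. Each was run at its optimum pH and temperature with the matching p-nitrophenyl glycoside at a substrate concentration equal to the calculated Km. Inhibitor was at 1 mM final. Low-pH reactions were stopped with 400 mM Na2CO3. Released p-nitrophenol was read at 405 nm, giving % inhibition.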

[3] = biological target: T1, Beta-galactosidase (Aspergillus niger) (UniProt P29853); test: Inhibition of Aspergillus beta galactosidase at 1 mM; how it was run: as §1
T1 sequence (whole entry): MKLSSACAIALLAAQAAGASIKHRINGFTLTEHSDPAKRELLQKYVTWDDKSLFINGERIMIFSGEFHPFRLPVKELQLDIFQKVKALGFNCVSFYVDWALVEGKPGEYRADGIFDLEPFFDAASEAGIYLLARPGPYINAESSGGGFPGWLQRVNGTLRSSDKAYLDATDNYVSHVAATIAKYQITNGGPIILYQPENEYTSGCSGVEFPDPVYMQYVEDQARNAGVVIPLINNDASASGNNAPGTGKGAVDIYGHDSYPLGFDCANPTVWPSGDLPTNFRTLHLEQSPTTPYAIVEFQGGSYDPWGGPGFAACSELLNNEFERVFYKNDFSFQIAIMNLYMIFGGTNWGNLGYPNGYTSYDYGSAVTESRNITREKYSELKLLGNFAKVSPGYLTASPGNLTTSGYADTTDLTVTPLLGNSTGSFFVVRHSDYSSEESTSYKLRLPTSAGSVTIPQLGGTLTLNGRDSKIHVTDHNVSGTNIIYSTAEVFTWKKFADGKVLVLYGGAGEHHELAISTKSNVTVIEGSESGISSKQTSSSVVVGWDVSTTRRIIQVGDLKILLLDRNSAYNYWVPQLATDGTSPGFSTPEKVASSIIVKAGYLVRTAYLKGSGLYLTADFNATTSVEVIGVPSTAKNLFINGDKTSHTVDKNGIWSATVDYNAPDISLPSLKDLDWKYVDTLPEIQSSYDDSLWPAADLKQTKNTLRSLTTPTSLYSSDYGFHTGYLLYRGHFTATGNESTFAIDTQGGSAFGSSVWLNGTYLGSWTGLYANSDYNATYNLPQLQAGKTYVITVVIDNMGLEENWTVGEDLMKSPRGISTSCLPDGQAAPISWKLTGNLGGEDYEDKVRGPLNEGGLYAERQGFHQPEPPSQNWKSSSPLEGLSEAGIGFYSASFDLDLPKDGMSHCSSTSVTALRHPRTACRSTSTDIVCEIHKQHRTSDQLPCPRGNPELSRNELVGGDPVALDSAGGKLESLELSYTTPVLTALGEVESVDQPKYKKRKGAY

Alpha-galactosidase = Alpha-galactosidase (Coffea arabica, UniProt Q5DUH8); test: Inhibition of green coffee alpha galactosidase
Saccharomyces cerevisiae = test: Inhibition of yeast alpha glucosidase at 1 mM; how it was run: as §1
[4] = biological target: T2, Alpha-glucosidase-like (Oryza sativa Japonica Group) (UniProt A0A5S6RD55); test: Inhibition of rice alpha glucosidase at 1 mM
T2 sequence (whole entry): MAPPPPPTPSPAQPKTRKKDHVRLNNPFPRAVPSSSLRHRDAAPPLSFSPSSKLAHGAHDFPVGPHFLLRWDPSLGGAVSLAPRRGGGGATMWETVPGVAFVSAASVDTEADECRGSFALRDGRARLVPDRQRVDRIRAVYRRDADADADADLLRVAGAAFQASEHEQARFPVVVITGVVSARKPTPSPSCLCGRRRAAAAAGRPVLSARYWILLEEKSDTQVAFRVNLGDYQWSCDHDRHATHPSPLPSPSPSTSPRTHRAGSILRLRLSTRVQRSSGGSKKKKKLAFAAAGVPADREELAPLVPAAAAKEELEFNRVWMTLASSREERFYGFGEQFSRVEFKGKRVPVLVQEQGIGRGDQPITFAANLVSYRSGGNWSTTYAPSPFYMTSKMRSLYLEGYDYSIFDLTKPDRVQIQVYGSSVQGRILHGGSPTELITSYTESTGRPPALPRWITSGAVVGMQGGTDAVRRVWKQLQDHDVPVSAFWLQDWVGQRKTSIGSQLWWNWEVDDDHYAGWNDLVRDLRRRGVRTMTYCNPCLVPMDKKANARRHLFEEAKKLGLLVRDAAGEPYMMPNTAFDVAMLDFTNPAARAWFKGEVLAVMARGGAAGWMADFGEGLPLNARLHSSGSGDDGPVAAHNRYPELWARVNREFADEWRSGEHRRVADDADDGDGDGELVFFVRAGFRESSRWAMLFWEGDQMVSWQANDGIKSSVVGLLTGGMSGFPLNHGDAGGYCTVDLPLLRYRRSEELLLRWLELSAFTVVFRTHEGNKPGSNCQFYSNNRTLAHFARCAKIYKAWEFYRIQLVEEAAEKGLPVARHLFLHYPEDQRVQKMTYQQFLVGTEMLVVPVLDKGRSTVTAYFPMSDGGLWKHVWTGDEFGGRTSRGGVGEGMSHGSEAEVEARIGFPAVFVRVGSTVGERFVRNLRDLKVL

Beta-galactosidase = biological target: T3, Beta-galactosidase (Bos taurus, UniProt Q58D55); test: Inhibition of bovine liver beta galactosidase
T3 sequence (Q58D55 whole entry): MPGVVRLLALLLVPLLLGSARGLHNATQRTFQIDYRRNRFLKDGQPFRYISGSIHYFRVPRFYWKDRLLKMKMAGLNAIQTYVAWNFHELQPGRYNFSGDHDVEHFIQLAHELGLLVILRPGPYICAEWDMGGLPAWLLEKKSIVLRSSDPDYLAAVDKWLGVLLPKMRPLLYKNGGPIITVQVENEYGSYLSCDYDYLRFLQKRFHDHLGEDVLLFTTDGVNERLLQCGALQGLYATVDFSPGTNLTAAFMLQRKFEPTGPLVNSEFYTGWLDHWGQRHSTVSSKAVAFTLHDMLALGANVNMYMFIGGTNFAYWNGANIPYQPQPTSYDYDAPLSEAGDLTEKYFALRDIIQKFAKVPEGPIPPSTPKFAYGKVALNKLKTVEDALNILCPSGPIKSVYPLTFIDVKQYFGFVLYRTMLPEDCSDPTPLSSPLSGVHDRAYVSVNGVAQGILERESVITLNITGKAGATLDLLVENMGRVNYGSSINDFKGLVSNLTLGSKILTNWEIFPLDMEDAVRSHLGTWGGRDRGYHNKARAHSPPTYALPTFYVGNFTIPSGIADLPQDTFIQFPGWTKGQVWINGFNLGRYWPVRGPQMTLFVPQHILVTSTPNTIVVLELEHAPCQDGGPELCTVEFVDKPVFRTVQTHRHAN

Sequence of Alpha-galactosidase (Coffea arabica) (Q5DUH8 as listed by the source): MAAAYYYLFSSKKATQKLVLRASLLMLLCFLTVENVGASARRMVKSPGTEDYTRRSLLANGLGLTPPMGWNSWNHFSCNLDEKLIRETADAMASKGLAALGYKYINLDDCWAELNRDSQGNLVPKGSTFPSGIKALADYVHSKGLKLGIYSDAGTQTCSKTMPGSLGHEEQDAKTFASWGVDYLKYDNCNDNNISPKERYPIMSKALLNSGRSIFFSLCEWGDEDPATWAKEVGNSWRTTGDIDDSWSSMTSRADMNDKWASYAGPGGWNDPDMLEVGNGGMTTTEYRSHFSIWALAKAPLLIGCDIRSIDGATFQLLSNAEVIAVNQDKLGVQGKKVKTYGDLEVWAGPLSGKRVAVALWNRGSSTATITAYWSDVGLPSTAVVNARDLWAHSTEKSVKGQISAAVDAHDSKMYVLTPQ
Sequence of Alpha-galactosidase (Q5DUH8 whole entry): as the sequence (Q5DUH8 as listed by the source) above

Ki [1] | inhibition [2] | inhibition [3] | Ki (Alpha-galactosidase) | inhibition (Saccharomyces cerevisiae) | IC50 (Alpha-galactosidase) | inhibition [4] | IC50 (Beta-galactosidase) | SMILES
123 µM | – | < 40% | 721 µM | – | – | – | – | CC[C@@H]1C[C@@H](O)[C@@H](O)[C@@H](CO)N1
– | < 40% | < 40% | – | < 40% | – | – | – | CCC[C@@H]1C[C@H](O)[C@@H](O)[C@@H](CO)N1
– | – | – | – | – | 6.4 µM | < 40% | 34 µM | CC[C@@H]1C[C@H](O)[C@@H](O)[C@@H](CO)N1

More lines, now with the values behind:

SMILES | Ki [1] | inhibition [2] | inhibition [3] | Ki (Alpha-galactosidase) | inhibition (Saccharomyces cerevisiae) | IC50 (Alpha-galactosidase) | inhibition [4] | IC50 (Beta-galactosidase)
CCCCCCCCCCC[C@@H]1C[C@H](O)[C@@H](O)[C@@H](CO)N1 | 196 µM | < 40% | < 40% | – | – | – | – | –
CCCC[C@@H]1C[C@H](O)[C@@H](O)[C@@H](CO)N1 | – | < 40% | < 40% | – | < 40% | – | – | –
CCCCCCC[C@@H]1C[C@@H](O)[C@@H](O)[C@@H](CO)N1 | 154 µM | – | < 40% | 141 µM | – | – | – | –
CCCCCCC[C@@H]1C[C@H](O)[C@@H](O)[C@@H](CO)N1 | – | < 40% | < 40% | – | < 40% | – | – | –
